PREPL inh – inhibitors of human prolyl oligopeptidase-like enzyme PREPL; hit rate 0.68% among 320,000; AID 2751; inhibition, % at 5.96 µM; recombinant PREPL, fluorescence polarization activity-based probe; in the data active = inhibition above about 43%
Rpn11 block – Rpn11 (human) deubiquitinase inhibition. human 26S proteasome, Ub4-pepOG fluorescence polarization; 20S core pre-blocked with epoxomicin. AID 588493. hit rate 0.59% among 360,000. inhibition, % at 20 µM;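 active = inhibition at 20 µM, scaled to each plate's controls, above about 33%, limit read from the data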
Target sequence (O00487 whole entry, looked up): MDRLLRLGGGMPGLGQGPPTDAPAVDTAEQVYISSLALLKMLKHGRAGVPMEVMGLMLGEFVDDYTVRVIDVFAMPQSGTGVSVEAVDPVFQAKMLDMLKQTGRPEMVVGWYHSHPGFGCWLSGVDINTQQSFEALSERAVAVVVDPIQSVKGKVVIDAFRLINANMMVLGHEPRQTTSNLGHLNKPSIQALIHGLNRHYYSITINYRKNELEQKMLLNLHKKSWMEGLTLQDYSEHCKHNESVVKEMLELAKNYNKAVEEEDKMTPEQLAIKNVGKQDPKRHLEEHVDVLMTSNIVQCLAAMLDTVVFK
HNF4A DNA FP – change in binding of human HNF4 alpha to DNA. hit rate 0.3% among 360,000. activity change, % at 10 µM. HNF4a-FITC DNA binding, fluorescence polarization, 1 h; in the data active = activity change above about 30%, passing the limit was not always enough
Neddyl block – inhibitors of human cullin neddylation | inhibition, % at 25 µM | TR-FRET cullin neddylation, biochemical | hit rate 0.58% among 360,000 | P61081+Q13564 | AID 651699; in the data active = inhibition above about 36%
Tb MetRS inh – blocks T. brucei methionyl-tRNA synthetase activity | purified T. brucei MetRS, ATP depletion, Kinase-Glo luminescence | inhibition, % at 11.9 µM | hit rate 0.4% among 360,000;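 active = inhibition above a per-plate cutoff of the control wells' mean inhibition plus 3 SD, cut at about 5.5% in these data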
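System: purified T. brucei MetRS enzyme / Detection: Kinase-Glo luciferase luminescence reporting remaining unconsumed ATP / Medium: HEPES buffer with MgCl2, KCl, DTT, spermine, BSA, pyrophosphatase / Replication: singlicate, one well per compound / Evaluation: percent inhibition relative to median high and low control wells / Schedule: 2 h aminoacylation at 25 °C after 15 min preincubation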
CSN inh – CSN deneddylation inhibition | Q92905 | Purified CSN, SCF-Nedd8-OG deneddylation, fluorescence polarization | inhibition, % at 12.5 µM | hit rate 0.38% among 360,000 | AID 651999;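 active = pattern-corrected inhibition above about 35%, with an unprinted fluorescence ratio check between 0.5 and 1.5, limit read from the data, passing the limit was not always enough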
Target sequence (Q92905 whole entry, looked up, one chain of several): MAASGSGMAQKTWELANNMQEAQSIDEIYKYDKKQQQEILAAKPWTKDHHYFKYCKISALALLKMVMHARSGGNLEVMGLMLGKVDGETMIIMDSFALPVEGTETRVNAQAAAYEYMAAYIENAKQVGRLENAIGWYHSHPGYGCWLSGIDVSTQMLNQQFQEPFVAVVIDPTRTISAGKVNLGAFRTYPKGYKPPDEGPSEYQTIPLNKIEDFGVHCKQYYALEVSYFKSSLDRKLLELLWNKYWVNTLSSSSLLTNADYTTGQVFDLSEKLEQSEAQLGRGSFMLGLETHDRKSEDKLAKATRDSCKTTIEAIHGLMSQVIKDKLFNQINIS
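Assay system: purified human Csn5 enzyme expressed in HEK293T cells; measure: % inhibition; also added: SCFSkp2-Nedd8OG substrate at 10 nM final; technique: fluorescence polarization; times: reaction 90 min, room temperature; medium: Tris buffer pH 7.5, NaCl, DTT, Tween-20, trehalose, ovalbumin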
CSN5 deneddyl – Csn5 (human) deneddylation inhibition, single-concentration validation; shares compounds with CSN inh; inhibition, % at 16.6 µM; Csn5 deneddylation of SCF-Nedd8OG, fluorescence polarization, 90 min; hit rate 62% among 540; AID 720654; in the data active = inhibition above about 50%
MMP-2 counter – MMP-2 (human) inhibition, counter-screen for CSN hits | shares compounds with CSN inh | recombinant MMP-2, FRET substrate fluorescence, 60 min | inhibition, % at 16.6 µM | hit rate 33% among 540;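 active = corrected plate-normalized z-score of 5 or more, or -5 or less, or inhibition of 15% or more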
Thrombin counter – counter-screen for CSN deneddylation inhibitors: bovine thrombin inhibition. shares compounds with CSN inh. AID 720656. bovine thrombin cleavage of Ub4-pepOG, fluorescence polarization. inhibition, % at 16.6 µM. hit rate 49% among 540;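 active = inhibition at or above a set limit, with a fluorescence interference ratio between 0.5 and a set maximum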
HNF4a DNA conf – change in binding of human HNF4 alpha to DNA, retest; HNF4A-FITC DNA binding, fluorescence polarization, 1 h; shares compounds with HNF4A DNA FP; hit rate 99% among 210; activity change, % at 12.5 µM; AID 1224897; call rule not given here
Large screens that a line does not name were inactive (follow-up assays come after a bar, where shown). A selection: hits, their analogues and other compounds. The true share with any hit is near 2.4%.

CC(=O)Nc1ccc(S(=O)(=O)c2ccnc3cc(Cl)ccc23)cc1	none (no result: PREPL inh)
COc1ccccc1Nc1cc2cc(Br)ccc2c(=O)[nH]1	CSN inh 53.0 | CSN5 deneddyl 70.0 | MMP-2 counter inactive | Thrombin counter inactive
N#C/C(=C\C1=C(N2CCOCC2)C(=C/c2cccc([N+](=O)[O-])c2)/CC1)C(=O)Nc1ccccc1F	HNF4A DNA FP 53.5 (not shown: Rpn11 block) | HNF4a DNA conf 55.6
CC(=O)Oc1ccc(C(=O)Cc2ccc3ccccc3n2)c(O)c1C	HNF4A DNA FP 37.8 (not shown: Rpn11 block) | HNF4a DNA conf 50.0
Cc1ccc(OCC(=O)N2N=C(C(F)(F)F)CC2(O)C(C)(C)C)cc1C (stereo unspecified)	none
CSc1nc(SCC(=O)O)c2sc3nc(-c4ccccc4)c4c(c3c2n1)CCC4	CSN inh 63.9 (no result: PREPL inh) | CSN5 deneddyl inactive | MMP-2 counter 30.1 | Thrombin counter inactive
CC1CCN(c2ccc3c(c2)S(=O)(=O)c2cccc(C(=O)NC4CC4)c2C3=O)CC1	HNF4A DNA FP 42.6 | HNF4a DNA conf 36.1
O=C(Nc1ccc(Cl)cc1)c1ccc2sc([C@@H]3O[C@H](CO)[C@@H](O)[C@H]3O)nc2c1	none (no result: PREPL inh)
COC1=C/C(=C/c2c(N)n3nc(-c4ccc(C)cc4)sc3nc2=O)C=CC1=O	HNF4A DNA FP 59.5, CSN inh 78.2 (not shown: PREPL inh, Rpn11 block) | MMP-2 counter inactive | Thrombin counter 75.5
Cc1cccc(-c2c3c(=O)n(C)c(=O)n(C)c3c3nnc4ccccc4n23)c1	HNF4A DNA FP 49.5 (not shown: PREPL inh, Rpn11 block) | HNF4a DNA conf 32.0
CN(C)C1=NCCN1CCc1cccc(F)c1	none
CCn1c(SCC(N)=O)nc2cc(S(=O)(=O)N3CCOCC3)ccc21	none
CCOc1ccc(C=NNC(=O)c2ccc(-n3cnnn3)cc2)cc1	none
NC(=O)CC(NC(=O)Cc1ccc(Br)cc1)c1ccc(NC2CCCC2)c([N+](=O)[O-])c1 (stereo unspecified)	HNF4A DNA FP 49.9 (not shown: Rpn11 block) | HNF4a DNA conf 49.3
CCOC(=O)COc1ccccc1/C=N\NC(=O)c1cc2c(ccc3ccccc32)o1	Neddyl block 55 (not shown: PREPL inh)
O=c1[nH]c(Nc2ccccc2)cc2cc(Br)ccc12	CSN inh 48.5 | CSN5 deneddyl 60.9 | MMP-2 counter inactive | Thrombin counter inactive
COC(=O)C1(C(=O)OC)c2ccccc2CN(S(=O)(=O)c2ccc(C)cc2)C1CC(C)=O (stereo unspecified)	none (no result: PREPL inh, Rpn11 block)
CCN1C(=O)/C(=C/C=C2\N(CC)c3cc(S(=O)(=O)N(C)C)ccc3N2c2ccccc2)SC1=S	CSN inh 74.5 (not shown: Rpn11 block) | CSN5 deneddyl 63.5 | MMP-2 counter inactive | Thrombin counter 34.2
Cc1ccc(C)c(N(CC(=O)N/N=C/c2ccc(-c3ccc([N+](=O)[O-])cc3)o2)S(=O)(=O)c2ccccc2)c1	HNF4A DNA FP 92.6, CSN inh 43.7 (not shown: Rpn11 block) | HNF4a DNA conf 54.2
Cc1ccc(S(=O)(=O)/N=C2/NC(=O)/C(=C\c3cc(Br)cc(Br)c3O)S2)cc1	HNF4A DNA FP 80.5, CSN inh 146.9 (not shown: PREPL inh, Rpn11 block) | CSN5 deneddyl inactive | MMP-2 counter -80.1 | Thrombin counter inactive
CCOC1=C/C(=C/c2c(N)n3nc(-c4ccccc4)sc3nc2=O)C=CC1=O	CSN inh 40.8 (not shown: PREPL inh, Rpn11 block) | CSN5 deneddyl inactive | MMP-2 counter inactive | Thrombin counter 63.8
Cc1cccc(C)c1NC(=O)CS(=O)CC(=O)Nc1ccc(N2CCOCC2)cc1 (stereo unspecified)	none
O=C(NCCNC(=O)c1ccccc1O)c1ccccc1O	none
CC(C)(C)OC(=O)N1CCCN(C(c2cc3ccccc3o2)c2nnnn2C(C)(C)C)CC1 (stereo unspecified)	none (no result: PREPL inh, Rpn11 block)
C[C@@H]1C=C(C(=O)NCc2nc3ccccc3[nH]2)O[C@H](OCCCCO)C1	none
CC(NC(=O)C12CC3CC(CC(C3)C1)C2)C(=O)N/N=C/C1=C(N2CCOCC2)C(=C\c2cccc([N+](=O)[O-])c2)/CC1 (stereo unspecified)	none
C=C(C)c1cc2c(ccc3ccc(=O)oc32)o1	none
COc1ccc(CNc2ncnc3cc(Cl)ccc23)cc1	none
COc1ccc(/C=N/NC(=O)c2ccc(C)cc2)cc1CN1CCN(c2ccc(F)cc2)CC1	none
N#CC1=C(N)N(c2ccc(F)cc2)C2=C(C1c1ccc(O)cc1)S(=O)(=O)CC2 (stereo unspecified)	HNF4A DNA FP 54.7, CSN inh 43.2 (not shown: PREPL inh, Rpn11 block) | HNF4a DNA conf 51.6
CCN(CC)c1ccc(/C=C2\SC(N)=NC2=O)cc1	CSN inh 68.3 (not shown: PREPL inh, Rpn11 block) | CSN5 deneddyl 131.2 | MMP-2 counter -33.1 | Thrombin counter 77.7
O=C1/C(=C/c2ccc(O)cc2)SC(=S)N1CC1CCCO1 (stereo unspecified)	HNF4A DNA FP 91.1, CSN inh 93.8 (not shown: Rpn11 block) | CSN5 deneddyl inactive | MMP-2 counter inactive | Thrombin counter inactive
Cc1c(-c2ccc(/C=N/NC(=O)C(=O)Nc3ccccc3F)o2)cccc1[N+](=O)[O-]	HNF4A DNA FP 78.6 (not shown: Rpn11 block) | HNF4a DNA conf 35.1
O=c1[nH]c(Cc2ccc(Cl)cc2)nc2ccccc12	none
CCS(=O)(=O)c1nn2c(N)c(/C=C3/C=CC(=O)C(OC)=C3)c(=O)nc2s1	CSN inh 43.8 (not shown: Rpn11 block) | CSN5 deneddyl 55.0 | MMP-2 counter inactive | Thrombin counter 51.6
CCCCCCN1CCN(C2CN(Cc3cn(Cc4ccc(C)cc4)nn3)S(=O)(=O)C2)CC1 (stereo unspecified)	none (no result: PREPL inh, Rpn11 block)
O=C(O)c1cccc2c1C(=O)c1ccc(N3CCCCC3)cc1S2(=O)=O	HNF4A DNA FP 43.5 (not shown: Rpn11 block) | HNF4a DNA conf 42.6
Nc1ncnc2c1ncn2[C@@H]1O[C@H](CNCc2ccc(OCC(=O)Nc3nccs3)cc2)[C@@H](O)[C@H]1O	none
COc1ccccc1C(=O)NC(=S)/C=C1/N(C)c2ccccc2C1(C)C	none
CC1CCN(c2ccc3c(c2)S(=O)(=O)c2cccc(C(=O)NC[C@@H]4CCCO4)c2C3=O)CC1	HNF4A DNA FP 54.3 (not shown: Rpn11 block) | HNF4a DNA conf 62.0
CCCNC(=O)N(C)C[C@H]1Oc2ncc(Br)cc2C(=O)N([C@H](C)CO)C[C@H]1C	none (no result: PREPL inh)

Screens: PubChem BioAssay, several laboratories
